In ChEMBL document CHEMBL1127787, “1,2,3-Triazole-[2',5'-bis-O-(tert-butyldimethylsilyl)-beta-D- ribofuranosyl]-3'-spiro-5"-(4"-amino-1",2"-oxathiole 2",2"-dioxide) (TSAO) analogues: synthesis and anti-HIV-1 activity” (J Med Chem, 1994) one finds CC50, Ratio and EC50 data, which are given here for 19 compounds.

Where only a bound is given, the exact number is not on record here.

The subject of test [1] is MT4. Put plainly: Tested for the cytotoxic concentration required to reduce the number of viable mock infected MT-4 cells. The class given is functional. The settings on record: Homo sapiens. In short, it runs like this:
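Mock-infected MT-4 cells (5 × 10^5/mL) in RPMI-1640 with 10% FCS were exposed to compound dilutions (100 to 0.006 µg/mL). Viable cells were counted by trypan blue at day 5; about 150-200 cells were counted in controls. CC50 is the concentration that reduces viable cell number by 50%.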

The test system of test [2] is MT4. Put plainly: Tested for the ratio between CC50 (MT-4) to EC50 (MT-4). The class given is functional, Homo sapiens.
Test [3] deals with CCRF-CEM. Put plainly: Tested for the inhibitory activity of virus induced giant cell formation in HIV-2 infected CEM cells. Type of test: functional, cell-based. The settings on record: Homo sapiens.
Test [4] concerns CCRF-CEM. Put plainly: Tested for the inhibitory activity of virus induced giant cell formation in HIV-1 infected CEM cells. The settings on record: Homo sapiens. Type of test: functional, cell-based.
Test [5] concerns MT4. Description: Tested for the inhibitory activity of HIV-2 infected MT-4 cells. The settings on record: Homo sapiens. The class given is functional, cell-based. The essentials: (§1)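 MT-4 cells (5 × 10^5/mL) grown in RPMI-1640 with 10% FCS, 2 mM L-glutamine and 0.075% NaHCO3. Infected with HIV-1 or HIV-2 at 100 CCID50/mL and mixed with compound dilutions (100 to 0.006 µg/mL). After 5 days viable cells were counted by trypan blue staining. EC50 is the concentration that reduces viable-cell loss in infected cultures by 50%.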

For test [6], the system named is MT4. Description: Tested for the inhibitory activity of HIV-1 infected MT-4 cells. Type of test: functional, cell-based. The settings on record: Homo sapiens. The essentials: as §1

As usually defined, the CC50 is the concentration at which the toxic effect on the cells reaches its halfway point. A higher CC50 goes with better tolerance by the cells. One may read the EC50 as the concentration at which the effect is half-maximal. Read a high EC50 as lower potency in that assay. With `COC(=O)c1nnn([C@@H]2O[C@H](CO[Si](C)(C)C(C)(C)C)[C@@]3(OS(=O)(=O)C=C3N)[C@H]2O[Si](C)(C)C(C)(C)C)c1C(=O)OC`, the CC50 with MT4 [1] turned out to be 111 µM. Further, in the test on MT4 [2], the Ratio turned out to be 231. Besides, the EC50 is more than 30 µM in the test with CCRF-CEM [3], 530 nM in the test on CCRF-CEM [4], more than 150 µM with MT4 [5] and 480 nM with MT4 [6].
With `CCCCc1cn([C@@H]2O[C@H](CO[Si](C)(C)C(C)(C)C)[C@@]3(OS(=O)(=O)C=C3N)[C@H]2O[Si](C)(C)C(C)(C)C)nn1`, the half-maximal cytotoxic concentration (CC50) with MT4 [1] was found to be 107 µM. Further, the Ratio with MT4 [2] is 41. Also, the EC50 is more than 7 µM with CCRF-CEM [3], 1500 nM with CCRF-CEM [4], more than 170 µM in the test with MT4 [5] and 2600 nM in the test on MT4 [6].
As to `CNC(=O)c1cnnn1[C@@H]1O[C@H](CO[Si](C)(C)C(C)(C)C)[C@@]2(OS(=O)(=O)C=C2N)[C@H]1O[Si](C)(C)C(C)(C)C`, it took 27 µM to reach half-maximal cytotoxicity with MT4 [1] (CC50). In addition, the Ratio with MT4 [2] is listed as 171. Further, the EC50 in the test with CCRF-CEM [3] was more than 7 µM; in the test on CCRF-CEM [4], 80 nM; in the test on MT4 [5] it was more than 7 µM; in the test with MT4 [6] it was 160 nM.
`COC(=O)c1cn([C@@H]2O[C@H](CO[Si](C)(C)C(C)(C)C)[C@@]3(OS(=O)(=O)C=C3NC(C)=O)[C@H]2O[Si](C)(C)C(C)(C)C)nn1` displayed a CC50 in the test on MT4 [1] of 56 µM. The Ratio entry in the test on MT4 [2] was “<=1.7”. Also, the EC50 with CCRF-CEM [3] is more than 32 µM; in the test with CCRF-CEM [4] it was 28000 nM; with MT4 [5], more than 32 µM; in the test on MT4 [6], not below 32000 nM.
Regarding `Cc1cn([C@@H]2O[C@H](CO[Si](C)(C)C(C)(C)C)[C@@]3(OS(=O)(=O)C=C3N)[C@H]2O[Si](C)(C)C(C)(C)C)nn1`, the midpoint of cytotoxicity in the test on MT4 [1], the CC50, lay at 23 µM. In addition, the Ratio with MT4 [2] is reported as 8.4. Besides, the EC50 in the test on CCRF-CEM [3] is more than 6.9 µM; in the test with CCRF-CEM [4], 1400 nM; with MT4 [5], more than 35 µM; with MT4 [6], 2800 nM.
In turn, `COC(=O)c1cnnn1[C@@H]1O[C@H](CO[Si](C)(C)C(C)(C)C)[C@@]2(OS(=O)(=O)C=C2N)[C@H]1O[Si](C)(C)C(C)(C)C` came in with a CC50 with MT4 [1] of 128 µM. Further, the Ratio with MT4 [2] is on record as 142. Moreover, the EC50 with CCRF-CEM [3] was more than 40 µM; with CCRF-CEM [4], 130 nM; in the test with MT4 [5] it was more than 150 µM; with MT4 [6], 900 nM.
In the case of `CC(C)(C)[Si](C)(C)OC[C@H]1O[C@@H](n2cc(C(N)=O)nn2)[C@H](O[Si](C)(C)C(C)(C)C)[C@]12OS(=O)(=O)C=C2N`, it took 15 µM to reach half-maximal cytotoxicity in the test on MT4 [1] (CC50). In the test on MT4 [2], the Ratio amounted to 12.5. Besides, the EC50 is more than 7 µM in the test with CCRF-CEM [3], 900 nM with CCRF-CEM [4], more than 7 µM in the test on MT4 [5] and 1200 nM with MT4 [6].
In the test on MT4 [1], `Cc1ccnc2c1NC(=O)c1cccnc1N2C1CC1` [NEVIRAPINE] came in with a cytotoxic concentration (CC50) of more than 80 µM. Besides, the Ratio with MT4 [2] is listed as more than 625. The EC50 was more than 80 µM in the test on CCRF-CEM [3], 110 nM with CCRF-CEM [4], more than 80 µM with MT4 [5] and 120 nM with MT4 [6].
The compound `CCOC(OCC)c1cnnn1[C@@H]1O[C@H](CO[Si](C)(C)C(C)(C)C)[C@@]2(OS(=O)(=O)C=C2N)[C@H]1O[Si](C)(C)C(C)(C)C` had a CC50 in the test on MT4 [1] of more than 150 µM. For the same compound, the Ratio in the test with MT4 [2] is reported as ><1. The EC50 in the test on CCRF-CEM [3] is more than 150 µM; with CCRF-CEM [4] it was more than 150000 nM; in the test on MT4 [5], more than 40 µM; in the test on MT4 [6], more than 40000 nM.
In turn, `CCCCc1cnnn1[C@@H]1O[C@H](CO[Si](C)(C)C(C)(C)C)[C@@]2(OS(=O)(=O)C=C2N)[C@H]1O[Si](C)(C)C(C)(C)C` came in with a CC50 in the test on MT4 [1] not below 170 µM. In the test on MT4 [2], the Ratio result was “>=115”. In addition, the EC50 in the test on CCRF-CEM [3] was more than 35 µM; in the test with CCRF-CEM [4] it was 1500 nM; in the test on MT4 [5] it was more than 170 µM; with MT4 [6] it was 1580 nM.
As for `CC(C)(C)[Si](C)(C)OC[C@H]1O[C@@H](n2cc(CCCCl)nn2)[C@H](O[Si](C)(C)C(C)(C)C)[C@]12OS(=O)(=O)C=C2N`, the CC50 in the test on MT4 [1] was 53 µM. Also, in the test with MT4 [2], the Ratio is 91.4. Moreover, the 50% effective concentration (EC50) with CCRF-CEM [3] is more than 33 µM; in the test on CCRF-CEM [4], 660 nM; with MT4 [5] it was more than 170 µM; with MT4 [6], 580 nM.
Consider `CC(C)(C)[Si](C)(C)OC[C@H]1O[C@@H](n2nncc2CBr)[C@H](O[Si](C)(C)C(C)(C)C)[C@]12OS(=O)(=O)C=C2N`, for which the cytotoxic concentration (CC50) in the test with MT4 [1] came to 13 µM. Moreover, the Ratio with MT4 [2] was less than 2.1. The EC50 in the test with CCRF-CEM [3] was more than 6 µM; with CCRF-CEM [4], more than 1300 nM; in the test with MT4 [5] it was more than 6 µM; with MT4 [6], not below 6000 nM.
As to `CC(C)(C)[Si](C)(C)OC[C@H]1O[C@@H](n2cc([Si](C)(C)C)nn2)[C@H](O[Si](C)(C)C(C)(C)C)[C@]12OS(=O)(=O)C=C2N`, the CC50 with MT4 [1] stood at 9.5 µM. For the same compound, the Ratio entry in the test on MT4 [2] is “<=1.44”. Further, the EC50 with CCRF-CEM [3] is more than 2.6 µM; with CCRF-CEM [4], 2800 nM; with MT4 [5] it was more than 6.6 µM; in the test with MT4 [6] it was not below 6600 nM.
Consider `CN(C)C(=O)c1cn([C@@H]2O[C@H](CO[Si](C)(C)C(C)(C)C)[C@@]3(OS(=O)(=O)C=C3N)[C@H]2O[Si](C)(C)C(C)(C)C)nn1`, for which the CC50 with MT4 [1] stood at 12 µM. In addition, the Ratio in the test with MT4 [2] amounted to 28.1. Also, the EC50 in the test with CCRF-CEM [3] was more than 7 µM; in the test on CCRF-CEM [4], 1200 nM; with MT4 [5] it was more than 7 µM; with MT4 [6], 420 nM.
For `CC(C)(C)[Si](C)(C)OC[C@H]1O[C@@H](n2cc(CBr)nn2)[C@H](O[Si](C)(C)C(C)(C)C)[C@]12OS(=O)(=O)C=C2N`, the cytotoxic concentration (CC50) with MT4 [1] was found to be 14 µM. For the same compound, in the test on MT4 [2], the Ratio was less than 2.1. The EC50 with CCRF-CEM [3] was more than 1.3 µM; in the test with CCRF-CEM [4] it was more than 1300 nM; with MT4 [5], more than 6.5 µM; in the test on MT4 [6] it was not below 6500 nM.
In the test with MT4 [1], `CC(C)(C)[Si](C)(C)OC[C@H]1O[C@@H](n2nncc2CCCCl)[C@H](O[Si](C)(C)C(C)(C)C)[C@]12OS(=O)(=O)C=C2N` registered a CC50 of 79 µM. The Ratio with MT4 [2] came out at 40.6. For the same compound, the EC50 in the test with CCRF-CEM [3] was more than 7 µM; in the test with CCRF-CEM [4], 820 nM; with MT4 [5], more than 164 µM; in the test with MT4 [6], 1900 nM.
In the test with MT4 [1], `COCc1cn([C@@H]2O[C@H](CO[Si](C)(C)C(C)(C)C)[C@@]3(OS(=O)(=O)C=C3N)[C@H]2O[Si](C)(C)C(C)(C)C)nn1` gave a CC50 of 73 µM. In the test with MT4 [2], the Ratio amounted to 2.44. Further, the EC50 in the test on CCRF-CEM [3] is more than 70 µM; in the test with CCRF-CEM [4] it was 2300 nM; in the test on MT4 [5] it was more than 35 µM; with MT4 [6], 27000 nM.
In the test on MT4 [1], `CC(C)(C)[Si](C)(C)OC[C@H]1O[C@@H](n2ccnn2)[C@H](O[Si](C)(C)C(C)(C)C)[C@]12OS(=O)(=O)C=C2N` had a CC50 of 15 µM. For the same compound, the Ratio with MT4 [2] was determined as 4.1. The EC50 in the test on CCRF-CEM [3] is more than 7.5 µM; with CCRF-CEM [4] it was 3400 nM; in the test with MT4 [5], more than 7.5 µM; in the test on MT4 [6], 3800 nM.
With `CC(C)(C)[Si](C)(C)OC[C@H]1O[C@@H](n2nncc2C(N)=O)[C@H](O[Si](C)(C)C(C)(C)C)[C@]12OS(=O)(=O)C=C2N`, the midpoint of cytotoxicity with MT4 [1], the CC50, lay at 15 µM. Further, in the test on MT4 [2], the Ratio was 28.1. Besides, the EC50 in the test on CCRF-CEM [3] is more than 7 µM; in the test with CCRF-CEM [4], 140 nM; in the test with MT4 [5], more than 7 µM; in the test with MT4 [6], 520 nM.
